The values below come from ChEMBL document CHEMBL1142157, “Optimal antimicrobial catheter lock solution, using different combinations of minocycline, EDTA, and 25-percent ethanol, rapidly eradicates organisms embedded in biofilm” (2007).

Format in all cases: functional
The subject of assay [1] is Candida parapsilosis. The assay is described as follows: Antimicrobial activity against Candida parapsilosis in silicone disk biofilm at 3 mg/ml after 60 mins. Put shortly:
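Silicone disks were preconditioned in human plasma for 24 h at 37°C with shaking. They were then colonized 24 h with C. parapsilosis at 5.5 × 10^5 cells/ml in MHB and washed 30 min in saline. Disks were exposed 1 h at 37°C to drug or MHB, sonicated 5 min in saline, vortexed and plated on blood agar. 5–10 replicates; mean CFU/ml ± SD, capped at 5,000.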

Assay [2] has as its system Candida parapsilosis. The assay is described as follows: Antimicrobial activity against Candida parapsilosis embedded in MRD biofilm at 3 mg/ml after 15 mins in drug assessed as 24 hr regrowth. The method, boiled down:
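MRD C. parapsilosis-colonized segments were soaked 15 min at 37°C in drug in broth. A second set was reincubated 24 h at 37°C in Mueller-Hinton broth, scrape-sonicated and plated on sheep blood agar overnight. Regrowth is given as mean CFU/ml ± SD, capped at 500.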

The test system of assay [3] is Staphylococcus aureus. The assay is described as follows: Antimicrobial activity against methicillin-resistant Staphylococcus aureus embedded in MRD biofilm model at 3 mg/ml after 15 mins. The method, boiled down:
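MRSA clinical isolates from catheter-related bacteremia. Infusate of 2 × 10^5 CFU/ml in 5% dextrose water pumped through a modified Robbins device at 60 ml/h for 8 h at 37°C, then 10 h further incubation and a 2 h saline flush. Catheter segments soaked in drug in Mueller-Hinton broth for 15 min at 37°C, scrape-sonicated in TSB, plated on blood agar overnight. Mean CFU/ml, capped at 500.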

For assay [4], the system named is Staphylococcus aureus. The assay is described as follows: Antimicrobial activity against methicillin-resistant Staphylococcus aureus in silicone disk biofilm at 3 mg/ml after 60 mins in drug assessed as 24 hr regrowth. The method, boiled down: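 MRSA biofilm on plasma-coated silicone disks (inoculum 5.5 × 10^5 cells/ml in MHB, 24 h, 37°C, shaking), saline-washed, then exposed to drug for 1 h at 37°C. Disks washed in saline, incubated overnight at 37°C in Trypticase soy broth, sonicated 5 min in that broth and plated on blood agar. 5–10 replicates. Mean CFU/ml, capped at 5,000.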

Assay [5] concerns Candida parapsilosis. Put plainly: Antimicrobial activity against Candida parapsilosis embedded in MRD biofilm at 3 mg/ml after 15 mins. The method, boiled down: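 MRD catheter segments colonized by infusing C. parapsilosis-infected 5% dextrose (2 × 10^2 CFU/ml) at 60 ml/h for 8 h at 37°C, then incubated 10 h more and flushed with saline 2 h. Segments soaked 15 min at 37°C in drug in Mueller-Hinton broth (MHB alone as control). Then scrape-sonicated 5 min in Trypticase soy broth and plated on blood agar overnight. Mean CFU/ml ± SD reported, capped at 500.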

The test system of assay [6] is Candida parapsilosis. Put plainly: Antimicrobial activity against Candida parapsilosis in silicone disk biofilm at 3 mg/ml after 60 mins in drug assessed as 24 hr regrowth. The method, boiled down: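 C. parapsilosis biofilm on plasma-coated silicone disks was exposed 1 h at 37°C to drug, then saline-washed and incubated overnight at 37°C in Trypticase soy broth. Disks were then sonicated 5 min in that broth and plated on sheep blood agar. 5–10 replicates; regrowth is given as mean CFU/ml ± SD, capped at 5,000.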

Assay [7] has as its system Staphylococcus aureus. The assay is described as follows: Antimicrobial activity against methicillin-resistant Staphylococcus aureus in silicone disk biofilm at 3 mg/ml after 60 mins. Put shortly:
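Silicone disks preconditioned in human plasma for 24 h at 37°C with shaking, then shaken 24 h at 37°C with MRSA at 5.5 × 10^5 cells/ml in MHB. Disks washed 30 min in 0.9% saline, exposed to drug for 1 h at 37°C, sonicated 5 min in saline, vortexed and plated on blood agar overnight. 5–10 replicates. Mean CFU/ml, capped at 5,000.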

Assay [8] concerns Staphylococcus aureus. The assay is described as follows: Antimicrobial activity against methicillin-resistant Staphylococcus aureus embedded in MRD biofilm model at 3 mg/ml after 15 mins in drug assessed as 24 hr regrowth. Put shortly:
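MRSA biofilm grown on catheter segments in a modified Robbins device: 5% dextrose infusate at 2 × 10^5 CFU/ml, 60 ml/h for 8 h at 37°C, then 10 h incubation and a saline flush. Segments exposed to drug in broth for 15 min at 37°C, then reincubated 24 h at 37°C in Mueller-Hinton broth, scrape-sonicated and plated on blood agar. Mean CFU/ml, capped at 500.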

SMILES strings stand for the structures.

Consider `CN(C)c1ccc(O)c2c1C[C@H]1C[C@H]3[C@H](N(C)C)C(O)=C(C(N)=O)C(=O)[C@@]3(O)C(O)=C1C2=O` [MINOCYCLINE], for which the CFU/ml was 5000 in the assay on Candida parapsilosis [1]; 500 in the assay with Candida parapsilosis [2]; 324 in the assay on Staphylococcus aureus [3]; 5000 in the assay with Staphylococcus aureus [4]; 138 in the assay with Candida parapsilosis [5]; 5000 in the assay with Candida parapsilosis [6]. Further, the values for the CFU/ml with Staphylococcus aureus [7] and in the assay on Staphylococcus aureus [8] were 5000 and 308, respectively.
